Consider eleven compounds from ChEMBL document CHEMBL1149336, “Fumarranol, a rearranged fumagillin analogue that inhibits angiogenesis in vivo” (J Med Chem, 2006).

Broadly, the IC50 is the point on the concentration scale where inhibition reaches its midpoint. The low end stands for higher potency, the high end for lower potency.

The test system of experiment [1] is AEC. As to the kind of experiment: Antiproliferative activity against BAEC. The settings on record: Bos taurus.
In experiment [2] the test system is Mus musculus. Kind of experiment: Inhibition of VEGF and FGF-stimulated angiogenesis in mouse at 90 mg/kg by Matrigel plug assay. The class given is functional, organism-based. Details: dose 90 mg/kg. In a few lines: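 Matrigel with VEGF and basic FGF injected subcutaneously into mice and left 10 days while new vessels grew in. Compound given at 90 mg/kg/day. Vessel ingrowth was judged by the red colour of the plug and by MAS-trichrome staining of plug slices.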

In experiment [3] the test system is Mus musculus. As to the kind of experiment: Ulceration in mouse at 90 mg/kg. The class given is functional, organism-based. Details: dose 90 mg/kg. In a few lines:
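Mice in the VEGF/bFGF matrigel-plug study were dosed at 90 mg/kg/day and their skin was inspected for ulceration.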

Experiment [4] relates to AEC. Kind of experiment: Antiproliferative activity against BAEC at 100 uM. The following applies: Bos taurus. The class given is functional, cell-based.
In experiment [5] the target is Methionine aminopeptidase 2 (Homo sapiens) (UniProt P50579). As to the kind of experiment: Inhibition of human MetAP2 at 100 uM.
For experiment [6], the system named is Mus musculus. As to the kind of experiment: Inhibition of VEGF and FGF-stimulated angiogenesis in mouse at 30 mg/kg by Matrigel plug assay. The class given is functional, organism-based. Details: dose 30 mg/kg. In a few lines:
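Mice received subcutaneous matrigel containing VEGF and basic FGF, with the agent dosed at 30 mg/kg/day. After 10 days, vessel ingrowth into the plug was judged by the plug's red colour and by MAS-trichrome staining of matrigel slices to visualize blood vessels.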

Experiment [7] concerns Mus musculus. Kind of experiment: Ulceration in mouse at 30 mg/kg. The class given is functional, organism-based. Details: dose 30 mg/kg.

The source made the active and inactive calls. No cut-off for these calls is given here.

Chain of Methionine aminopeptidase 2 (Homo sapiens) (P50579 2-478 limits assumed): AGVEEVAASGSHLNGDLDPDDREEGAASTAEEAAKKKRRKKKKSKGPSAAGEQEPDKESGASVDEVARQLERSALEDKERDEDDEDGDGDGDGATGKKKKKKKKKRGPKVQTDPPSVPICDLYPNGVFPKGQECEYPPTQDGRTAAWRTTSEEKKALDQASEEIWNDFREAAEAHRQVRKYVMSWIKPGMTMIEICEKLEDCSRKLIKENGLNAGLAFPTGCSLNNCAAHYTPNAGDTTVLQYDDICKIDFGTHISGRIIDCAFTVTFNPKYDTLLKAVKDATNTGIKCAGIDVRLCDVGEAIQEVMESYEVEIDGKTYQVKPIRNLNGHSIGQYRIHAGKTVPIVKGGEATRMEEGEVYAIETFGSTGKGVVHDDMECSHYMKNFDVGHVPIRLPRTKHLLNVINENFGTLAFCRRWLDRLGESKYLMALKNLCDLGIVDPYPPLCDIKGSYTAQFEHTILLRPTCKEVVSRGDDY

In turn, `CO[C@]12C(=O)CC[C@@]1(CO)C2[C@@]1(C)O[C@@H]1CC=C(C)C` (stereo not given in full) [FUMARRANOL] registered an IC50 in the experiment on AEC [1] of 34 nM. Further, the outcome in the experiment with Mus musculus [2] was Active. In addition, the outcome with Mus musculus [3] was inactive.

`CO[C@@H]1C(=O)CC[C@](O)(C=O)[C@H]1[C@@]1(C)O[C@@H]1CC=C(C)C` [FUMAGALONE]: in the experiment on AEC [1], the IC50 was found to be 52 nM. In other words, the double-digit nanomolar range. In the case of `CCOC(=O)CCCC/C=C/C[C@H]1O[C@]1(C)C1[C@]2(CO)CCC(=O)[C@]12OC` (stereo not given in full), the result (in the experiment on AEC [4]; in experiment [5]) was inactive.

As to `CO[C@]12C(=O)CC[C@@]1(CN1C(=O)c3ccccc3C1=O)C2[C@@]1(C)O[C@@H]1CC=C(C)C` (stereo not given in full), the result (in the experiment on AEC [4]; in experiment [5]) was inactive. Regarding `CO[C@]12C(=O)CC[C@@]1(CO)[C@H]2/C(C)=C/CC=C(C)C`, in the experiment on AEC [1], 1780 nM corresponded to half-maximal inhibition (IC50).

The compound `CO[C@]12C(=O)CC[C@@]1(C=O)C2[C@@]1(C)O[C@@H]1CC=C(C)C` (stereo not given in full) gave an IC50 in the experiment with AEC [1] of 370 nM.

`CO[C@@]12C([C@@]3(C)O[C@@H]3CC=C(C)C)[C@]1(CO)CC[C@H]2O` (stereo not given in full): the result (in the experiment with AEC [4]; in experiment [5]) was inactive.

`COC[C@@]12CCC(=O)[C@]1(OC)C2[C@@]1(C)O[C@@H]1CC=C(C)C` (stereo not given in full): the result (with AEC [4]; in experiment [5]) was inactive. Regarding `CO[C@]12C(=O)CC[C@@]1(CO)C2C(C)CCC=C(C)C` (stereo not given in full), half-maximal inhibition in the experiment with AEC [1] (IC50) was put at 4000 nM. That is a single-digit micromolar value. `CO[C@@H]1[C@H](OC(=O)NC(=O)CCl)CC[C@]2(CO2)[C@H]1[C@@]1(C)O[C@@H]1CC=C(C)C` [O-CHLOROACETYLCARBAMOYLFUMAGILLOL]: the outcome in the experiment with Mus musculus [6] and in the experiment with Mus musculus [7] was Active. In the experiment on AEC [1], this compound gave an IC50 of 0.037 nM. On to `CO[C@]12C(=O)/C(=C/c3ccco3)C[C@@]1(CO)C2[C@@]1(C)O[C@@H]1CC=C(C)C` (stereo not given in full), for which the outcome (in the experiment with AEC [4]; in experiment [5]) was inactive.
